Converted amounts (≈) assume the structure as drawn. The source made the active and inactive calls. The rule behind the calls is not given here.
Tests used:
Escherichia coli [1] = assay: Antibacterial activity against Escherichia coli CSH-2 by agar dilution method; assay type: functional
Method in brief: (§1)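 Minimal inhibitory concentration (MIC) by agar dilution on Mueller-Hinton agar, following the CLSI protocol. Strains were routinely grown in LB broth at 37°C with shaking.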

Escherichia coli [2] = assay: Antibacterial activity against Escherichia coli isolate ARS3 carrying pARS3 by agar dilution method; assay type: functional; method in brief: as §1
Nucleic Acid [3] = assay: Binding affinity to 16S rRNA G1494(N7) position in wild type Escherichia coli JM109 30S sunit at 1000 uM by footprint assay; assay type: nucleic-acid assay
Method in brief: (§2)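 Aminoglycoside (1–1,000 μM final) was added, 37°C 30 min, then ice 10 min. DMS modification followed at 37°C for 10 min, then quench and rRNA extraction. G1494 protection was read by primer extension.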

Escherichia coli [4] = assay: Antibacterial activity against Escherichia coli CSH-2 carrying Escherichia coli ARS3 pARS3 by agar dilution method; assay type: functional; method in brief: as §1
Nucleic Acid [5] = assay: Binding affinity to 16S rRNA G1494(N7) position in A1408-methylated Escherichia coli JM109 30S sunit at 100 uM by footprint assay; assay type: nucleic-acid assay; method in brief: as §2
Escherichia coli [6] = assay: Antibacterial activity against Escherichia coli JM109 carrying pMCL-BE by agar dilution method; assay type: functional; method in brief: as §1
Escherichia coli [7] = assay: Antibacterial activity against Escherichia coli JM109 carrying pMCL210 by agar dilution method; assay type: functional; method in brief: as §1
Nucleic Acid [8] = assay: Binding affinity to 16S rRNA G1494(N7) position in wild type Escherichia coli JM109 30S sunit at 100 uM by footprint assay; assay type: nucleic-acid assay; method in brief: as §2
Nucleic Acid [9] = assay: Binding affinity to 16S rRNA G1494(N7) position in A1408-methylated Escherichia coli JM109 30S sunit at 1000 uM by footprint assay; assay type: nucleic-acid assay; method in brief: as §2
Escherichia coli [10] = assay: Antibacterial activity against Escherichia coli (DE3)pLysS carrying pCold-IV by microdilution susceptibility test; assay type: functional
Escherichia coli [11] = assay: Antibacterial activity against Escherichia coli (DE3)pLysS carrying pCold-NpmA by microdilution susceptibility test; assay type: functional
Nucleic Acid [12] = assay: Binding affinity to 16S rRNA G1494(N7) position in A1408-methylated Escherichia coli JM109 30S sunit by footprint assay; assay type: nucleic-acid assay
Method in brief: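 Aminoglycoside added (final 1 μM to 1,000 μM) for 30 min at 37°C, then 10 min on ice. DMS probing for 10 min at 37°C. The G1494 footprint was read by reverse-transcriptase primer extension.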

| Molecule | MIC (Escherichia coli [1]) [µg/mL] | MIC (Escherichia coli [2]) [µg/mL] | Activity (Nucleic Acid [3]) | MIC (Escherichia coli [4]) [µg/mL] | Activity (Nucleic Acid [5]) | MIC (Escherichia coli [6]) [µg/mL] | MIC (Escherichia coli [7]) [µg/mL] | Activity (Nucleic Acid [8]) | Activity (Nucleic Acid [9]) | MIC (Escherichia coli [10]) [µg/mL] | MIC (Escherichia coli [11]) [µg/mL] | Activity (Nucleic Acid [12]) |
| --- | --- | --- | --- | --- | --- | --- | --- | --- | --- | --- | --- | --- |
| NC[C@H]1O[C@H](O[C@H]2[C@H](O[C@@H]3O[C@H](CO)[C@@H](O)[C@H]3O)[C@@H](O)[C@H](N)C[C@@H]2N)[C@H](N)[C@@H](O)[C@@H]1O [RIBOSTAMYCIN] | 0.25 (≈ 0.55 µM) | > 256 | Active | > 256 | inactive | > 256 | 0.5 (≈ 1.1 µM) | Active | inactive | – | – | – |
| NC[C@@H]1O[C@H](O[C@H]2[C@@H](O)[C@H](O[C@@H]3[C@@H](O)[C@H](N)C[C@H](N)[C@H]3O[C@H]3O[C@H](CO)[C@@H](O)C[C@H]3N)O[C@@H]2CO)[C@H](N)[C@@H](O)[C@@H]1O[C@H]1O[C@H](CO)[C@@H](O)[C@H](O)[C@@H]1O [LIVIDOMYCIN] | 0.5 (≈ 0.656 µM) | 256 (≈ 336 µM) | – | 16 (≈ 21 µM) | – | 32 (≈ 42 µM) | 2 (≈ 2.63 µM) | – | – | – | – | – |
| NCC[C@H](O)C(=O)N[C@@H]1C[C@H](N)[C@@H](O[C@H]2O[C@H](CN)CC[C@H]2N)[C@H](O)[C@H]1O[C@H]1O[C@H](CO)[C@@H](O)[C@H](N)[C@H]1O [ARBEKACIN] | 0.13 (≈ 0.235 µM) | 64 (≈ 116 µM) | – | 4 (≈ 7.24 µM) | – | 4 (≈ 7.24 µM) | 0.25 (≈ 0.452 µM) | – | – | – | – | – |
| CN[C@@H]1[C@H](O[C@H]2[C@H](O[C@H]3[C@H](O)[C@@H](O)[C@H](N=C(N)N)[C@@H](O)[C@@H]3N=C(N)N)O[C@@H](C)[C@]2(O)C=O)O[C@@H](CO)[C@H](O)[C@H]1O [STREPTOMYCIN] | 1 (≈ 1.72 µM) | 128 (≈ 220 µM) | – | 32 (≈ 55 µM) | – | 1 (≈ 1.72 µM) | 1 (≈ 1.72 µM) | – | – | – | – | – |
| NC[C@@H]1O[C@H](O[C@H]2[C@@H](O)[C@H](O[C@@H]3[C@@H](O)[C@H](N)C[C@H](N)[C@H]3O[C@H]3O[C@H](CN)[C@@H](O)[C@H](O)[C@H]3N)O[C@@H]2CO)[C@H](N)[C@@H](O)[C@@H]1O [FRAMYCETIN] | 0.13 (≈ 0.212 µM) | > 256 | Active | 64 (≈ 104 µM) | inactive | 64 (≈ 104 µM) | 0.25 (≈ 0.407 µM) | Active | inactive | – | – | – |
| NCC[C@H](O)C(=O)N[C@@H]1C[C@H](N)[C@@H](O[C@H]2O[C@H](CN)[C@@H](O)[C@H](O)[C@H]2O)[C@H](O)[C@H]1O[C@H]1O[C@H](CO)[C@@H](O)[C@H](N)[C@H]1O [AMIKACIN] | 0.13 (≈ 0.222 µM) | 256 (≈ 437 µM) | – | 16 (≈ 27.3 µM) | – | 32 (≈ 54.6 µM) | 0.5 (≈ 0.854 µM) | – | – | – | – | – |
| CN[C@@H]1[C@H](O)[C@H](NC)[C@H]2O[C@@]3(O)C(=O)C[C@@H](C)O[C@H]3O[C@@H]2[C@H]1O [SPECTINOMYCIN] | 16 (≈ 48.1 µM) | > 256 | – | > 256 | – | 16 (≈ 48.1 µM) | 16 (≈ 48.1 µM) | – | – | – | – | – |
| NC[C@H]1O[C@H](O[C@H]2[C@H](O)[C@@H](O[C@H]3O[C@H](CO)[C@@H](O)[C@H](N)[C@H]3O)[C@H](N)C[C@@H]2N)[C@H](O)[C@@H](O)[C@@H]1O [KANAMYCIN] | 0.25 (≈ 0.516 µM) | > 256 | – | > 256 | – | > 256 | 0.5 (≈ 1.03 µM) | – | – | – | – | – |
| NC[C@@H]1O[C@H](O[C@H]2[C@@H](O)[C@H](O[C@@H]3[C@@H](O)[C@H](N)C[C@H](N)[C@H]3O[C@H]3O[C@H](CO)[C@@H](O)[C@H](O)[C@H]3N)O[C@@H]2CO)[C@H](N)[C@@H](O)[C@@H]1O [PAROMOMYCIN] | 0.5 (≈ 0.812 µM) | 64 (≈ 104 µM) | – | 4 (≈ 6.5 µM) | – | 4 (≈ 6.5 µM) | 1 (≈ 1.62 µM) | – | – | – | – | – |
| NC[C@@H]1CC[C@@H](N)[C@@H](O[C@H]2[C@H](O)[C@@H](O[C@H]3O[C@H](CO)[C@@H](O)[C@H](N)[C@H]3O)[C@H](N)C[C@@H]2N)O1 [DIBEKACIN] | 0.13 (≈ 0.288 µM) | > 256 | – | 128 (≈ 283 µM) | – | 128 (≈ 283 µM) | 0.25 (≈ 0.554 µM) | – | – | – | – | – |
| NC[C@H]1O[C@H](O[C@H]2[C@H](O)[C@@H](O[C@H]3O[C@H](CO)[C@@H](O)[C@H](N)[C@H]3O)[C@H](N)C[C@@H]2N)[C@H](N)C[C@@H]1O [TOBRAMYCIN] | ≤ 0.06 | > 256 | – | 128 (≈ 274 µM) | – | 128 (≈ 274 µM) | 0.13 (≈ 0.278 µM) | – | – | – | – | – |
| CN[C@@H]1[C@@H](O[C@H]2O[C@H](CO)[C@@H](N)[C@H](O)[C@H]2O)OC2C[C@@H](N)[C@@H](O[C@H]3[C@H](O)[C@@H](O)[C@H](N)C[C@@H]3N)OC2[C@@H]1O (stereo not given in full) [APRAMYCIN] | 1 (≈ 1.85 µM) | > 256 | – | > 256 | – | > 256 | 2 (≈ 3.71 µM) | – | – | 3.9 (≈ 7.23 µM) | > 1000 | – |
| CCN[C@@H]1C[C@H](N)[C@@H](O[C@H]2OC(CN)=CC[C@H]2N)[C@H](O)[C@H]1O[C@H]1OC[C@](C)(O)[C@H](NC)[C@H]1O [NETILMICIN] | ≤ 0.06 | > 256 | – | > 256 | – | > 256 | 0.13 (≈ 0.273 µM) | – | – | – | – | – |
| CN[C@@H]1[C@@H](O)[C@@H](O[C@@H]2[C@@H](O)[C@H](O[C@H]3OC(CN)=CC[C@H]3N)[C@@H](N)C[C@H]2N)OC[C@]1(C)O [SISOMICIN] | ≤ 0.06 | > 256 | – | > 256 | – | 256 (≈ 572 µM) | 0.13 (≈ 0.29 µM) | – | – | – | – | – |
| CN[C@H]1C[C@@H](N)[C@H](O)[C@@H](O[C@@H]2O[C@H](CO)[C@H](O)[C@H]3O[C@@]4(O[C@H]23)O[C@H]([C@H](N)CO)[C@H](O)[C@H](O)[C@H]4O)[C@@H]1O | 16 (≈ 30.3 µM) | 128 (≈ 243 µM) | – | 16 (≈ 30.3 µM) | – | 32 (≈ 60.7 µM) | 32 (≈ 60.7 µM) | – | – | – | – | – |
| GENTAMICIN | < 0.06 | > 256 | Active | 128 | inactive | 16 | 0.13 | Active | inactive | – | – | Dose-dependent effect |
| CN[C@@H]1[C@@H](O)[C@@H](O[C@@H]2[C@@H](O)[C@H](O[C@H]3O[C@H](CN)[C@@H](O)[C@H](O)[C@H]3O)[C@@H](N)C[C@H]2NC(=O)[C@@H](O)CN)OC[C@]1(C)O [ISEPAMICIN] | 0.13 (≈ 0.228 µM) | > 256 | – | 64 (≈ 112 µM) | – | 128 (≈ 225 µM) | 0.13 (≈ 0.228 µM) | – | – | – | – | – |

— ChEMBL document CHEMBL1152454, “Novel plasmid-mediated 16S rRNA m1A1408 methyltransferase, NpmA, found in a clinically isolated Escherichia coli strain resistant to structurally diverse aminoglycosides” (2007)
